Source: PubChem
SIAE primary: inhibitors of human sialic acid acetylesterase SIAE; Q9HAT2; SIAE FP-Rh probe binding, fluorescence polarization; inhibition, % at 9.66 µM; 370,000 tested, 0.69% active;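 active means inhibition above a cutoff: mean of compounds within the control limits plus 3 SD of those, cut at about 17% in these data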;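 further: 0% = plate median of compound wells and 100% = probe without SIAE protein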
Target sequence (Q9HAT2 whole entry, looked up): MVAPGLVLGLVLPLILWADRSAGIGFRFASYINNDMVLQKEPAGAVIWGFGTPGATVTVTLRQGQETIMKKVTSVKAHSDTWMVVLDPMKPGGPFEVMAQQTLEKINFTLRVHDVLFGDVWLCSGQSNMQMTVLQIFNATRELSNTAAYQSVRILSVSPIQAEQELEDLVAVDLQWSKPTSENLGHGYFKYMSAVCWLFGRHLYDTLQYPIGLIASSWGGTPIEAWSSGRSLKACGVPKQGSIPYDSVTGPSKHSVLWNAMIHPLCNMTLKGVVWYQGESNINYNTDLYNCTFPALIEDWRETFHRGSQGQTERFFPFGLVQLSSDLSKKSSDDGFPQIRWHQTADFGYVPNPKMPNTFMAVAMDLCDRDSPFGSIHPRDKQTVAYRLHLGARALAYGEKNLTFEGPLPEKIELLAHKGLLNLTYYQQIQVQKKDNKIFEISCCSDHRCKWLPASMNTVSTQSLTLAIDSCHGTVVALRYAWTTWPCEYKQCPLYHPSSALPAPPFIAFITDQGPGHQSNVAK
HTRA1 inhibitor: HTRA1 (human) protease inhibition. Q92743. recombinant HTRA1, FP-rhodamine activity-based probe, fluorescence polarization. inhibition, % at 5.96 µM. 340,000 tested, 0.5% active. AID 504803; in the data active means inhibition above about 36%;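 further: 0% = enzyme with DMSO and 100% = wells lacking enzyme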
TCR-CD3 inh: blocks the human TCR-CD3 interaction; 360,000 tested, 0.37% active; inhibition, % at 9.4 µM; TAMRA-labeled TCR probe fluorescence, biochemical; in the data active means inhibition above about 19%;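 further: recombinant mutant TCR 2C K166C tagged with TAMRA read by polarization; 0% = receptor in buffer alone and 100% = receptor with positive control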
ABHD4 inh: ABHD4 (mouse) inhibition, primary FP screen; inhibition, % at 8.92 µM; 370,000 tested, 0.54% active; AID 720543; Q8VD66; purified mABHD4, FP-Rh probe fluorescence polarization;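 active means inhibition exceeding the mean over every tested compound plus 3 SD, cut at about 30% in these data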;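 further: 0% = plate median of compound wells and 100% = S159A mutant with DMSO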
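Test system: mABHD4 protein; Read-out basis: % inhibition; Incubation: 45 min + 60 min at 25 °C; Repeats: single replicate; Technique: fluorescence polarization with parallel and perpendicular emission, 525/598 nm; Compound: 8.92 µM, single dose; Benchmarks: full inhibition S159A mutant plus DMSO, zero as sample-well median.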
PRMT1 FP inh: PRMT1 (human) inhibition, primary screen. 370,000 tested, 1.3% active. recombinant PRMT1, activity-based probe fluorescence polarization. AID 652257. inhibition, % at 2.79 µM. Q99873;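 active means inhibition above about 21% made by adding two undisclosed values, limit read from the data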
SIAE inh conf: confirmation of human SIAE inhibitors; shares compounds with SIAE primary; SIAE FP-Rh activity-based probe, fluorescence polarization; inhibition, % at 9.66 µM; 2,300 tested, 13% active; AID 1117263;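 active means mean inhibition of the replicates above the hit cutoff set in the primary screen, cut at about 17% in these data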;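 further: 0% = SIAE with DMSO and probe and 100% = probe without SIAE; inhibitors lower polarization as more probe stays unbound to SIAE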
Starred values were filed as active, the others as inactive; / = no result given. Most compounds without a hit are left out; they make up all but 2.7% or so of the library.

SMILES	SIAE primary	HTRA1 inhibitor	TCR-CD3 inh	ABHD4 inh	PRMT1 FP inh	SIAE inh conf
CCCC(=O)N1CCC(O)(c2cccc(F)c2)CC1	49*	2	-2	-4	-3	0
c1ccc(-c2nc3ccccc3[nH]2)nc1	-8	21	10	6	0	/
Cc1nc(NS(=O)(=O)c2ccccc2)sc1NC(=O)Nc1ccc(Cl)cc1	18*	3	-10	18	7	27*
COc1ccc(/C=N\NC(=O)Cc2cccs2)c(OC)c1OC	3	/	/	2	-4	/
O=C(C[n+]1ccccc1)N/N=C/c1ccc(Br)cc1	3	-3	-4	5	-1	/
CC(C)C[C@H]1CN(CCCC[C@H]2CNC(=O)C(=O)N2CC2CCCCC2)C(=O)C(=O)N1CC1CCCCC1	-5	/	2	-6	-3	/
COc1cc2ccccc2cc1C(=O)N1CCN(C(C)=O)CC1	22*	5	1	0	-3	2
O=C(Nc1ccc(N2CCOCC2)cc1)c1ccc([N+](=O)[O-])cc1	17*	2	6	5	0	-1
COc1ccc(CC2=CC(=O)c3ccccc3C2=O)cc1	18*	2	4	21	79*	6
CN1C(=O)/C(=C/c2ccc(-c3ccccc3[N+](=O)[O-])o2)SC1=Nc1ccc(Cl)c(C(=O)O)c1	19*	10	8	17	11	15
Cc1cc(C)nc(SCCS(=O)(=O)Cc2ccc(Cl)cc2)n1	20*	-5	3	1	0	-3
CC(C)N1CCC(C)(C(=O)Nc2ccc(-n3cccc3)cc2)C1 (stereo not given)	17*	/	-7	1	-1	-4
Cc1cc(C)c(C#N)c(OCC2CCCO2)n1 (stereo not given)	-14	/	3	-7	-1	/
Nc1ccc2nc(-c3cc(Cl)c(N)c(Cl)c3)[nH]c2c1	24*	32	-11	22	0	13
C[C@H](CO)N1C[C@H](C)[C@@H](CN(C)S(=O)(=O)c2cn(C)cn2)Oc2ccc(NC(=O)Cc3ccccc3)cc2C1=O	0	5	-1	10	-3	/
Nc1ccc2nc(-c3ccc(Cl)cc3)[nH]c2c1	54*	33	-1	15	-3	4
c1ccc([C@H]2CNCCN2CCc2cccc3ccccc23)cc1	23*	-3	0	13	-1	4
O=C(Nc1cc(Cl)ccc1Cl)P(=O)(O)c1ccccc1	-7	-1	2	0	-3	/
CC1CCN(C(=O)c2[nH]cnc2C(=O)N[C@@H](CCCCNC(=O)OC(C)(C)C)C(=O)OC(C)(C)C)CC1	22*	-12	4	-1	-2	-5
CN(C)c1cccc2c(S(=O)(=O)NCC3CCN(C(=O)C(=O)c4cccs4)CC3)cccc12	1	/	3	-6	8	/
COc1ccc(/C=N/Nc2nc(-c3ccc(Cl)cc3)cc(C(F)(F)F)n2)cc1OC	20*	-12	-2	-14	0	0
C=CCNC(=O)c1ccc(-c2nc3ccccc3nc2-c2ccccc2)cc1	33*	-24	3	-8	1	-1
COc1cccc(NC(=S)Nc2ccc(F)cc2)c1	6	1	1	-5	-4	/
CSC1=NC(C)(C)C=C(/C=C/c2ccc(Cl)cc2)N1	17*	-4	-8	3	4	5
COC(=O)[C@H](CC(C)C)N(CCCc1cn(CC2CCCCC2)nn1)S(=O)(=O)c1ccc(F)cc1Br	0	/	/	-2	-2	/
CCOC(=O)C1(CC2CCCCO2)CCN(Cc2nc(C(C)C)cs2)CC1 (stereo not given)	-2	5	-2	3	0	/
COc1ccc(C=C(C#N)C(=O)c2ccccc2)cc1	-5	/	-7	-57	9	/
